Data: ChEMBL document CHEMBL1137213, “New substituted piperazines as ligands for melanocortin receptors. Correlation to the X-ray structure of "THIQ"” (J Med Chem, 2004)

Experiments:
Melanocortin receptor 5 = Melanocortin receptor 5 (Homo sapiens, UniProt P33032); assay: Binding affinity towards Melanocortin 5 receptor using [125I]NDP-MSH
Outline: (§1)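 Human MC1, MC3, MC4 or MC5 receptor expressed in Sf9 cells by recombinant virus infection for 72 h; membranes prepared from these cells. Membranes (10 µg protein/100 µL) incubated with [125I]NDP-MSH and competing unlabeled ligand in 20 mM K-Hepes pH 7.4, 5 mM NaCl, 1 mM CaCl2, 0.5 mM MgCl2, 0.5 mg/mL BSA for 3 h at 25 °C. Ended by filtration through glass-fiber filters. Nonspecific binding set with 3 µM NDP-MSH.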

Melanocortin receptor 3 = Melanocortin receptor 3 (Homo sapiens, UniProt P41968); assay: Binding affinity towards Melanocortin 3 receptor using [125I]NDP-MSH; outline: as §1
Sequence of Melanocortin receptor 3 (P41968 whole entry): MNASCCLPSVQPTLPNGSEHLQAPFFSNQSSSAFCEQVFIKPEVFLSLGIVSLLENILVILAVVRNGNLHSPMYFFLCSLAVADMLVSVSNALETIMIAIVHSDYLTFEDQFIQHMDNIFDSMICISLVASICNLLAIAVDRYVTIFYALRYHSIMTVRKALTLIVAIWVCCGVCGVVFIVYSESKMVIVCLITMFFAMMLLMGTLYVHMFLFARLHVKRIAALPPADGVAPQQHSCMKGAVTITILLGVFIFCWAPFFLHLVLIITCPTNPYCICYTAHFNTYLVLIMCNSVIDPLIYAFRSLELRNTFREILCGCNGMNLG

Melanocortin receptor 4 = Melanocortin receptor 4 (Homo sapiens, UniProt P32245); assay: Binding affinity towards Melanocortin 4 receptor using [125I]NDP-MSH; outline: as §1
Sequence of Melanocortin receptor 4 (P32245 whole entry): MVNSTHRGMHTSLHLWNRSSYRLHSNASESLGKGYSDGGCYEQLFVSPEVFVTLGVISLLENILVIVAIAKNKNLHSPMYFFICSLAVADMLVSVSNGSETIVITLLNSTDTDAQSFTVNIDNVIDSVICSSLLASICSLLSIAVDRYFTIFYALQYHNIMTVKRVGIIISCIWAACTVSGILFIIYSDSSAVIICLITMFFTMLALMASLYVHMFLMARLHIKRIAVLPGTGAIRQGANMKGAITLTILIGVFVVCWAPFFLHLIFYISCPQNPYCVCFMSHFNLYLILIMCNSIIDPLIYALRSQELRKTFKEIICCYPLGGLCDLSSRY

[1] = target: Melanocyte-stimulating hormone receptor (Homo sapiens, UniProt Q01726); assay: Binding affinity towards Melanocortin 1 receptor using [125I]NDP-MSH; outline: as §1
Sequence of Melanocyte-stimulating hormone receptor (Q01726 whole entry): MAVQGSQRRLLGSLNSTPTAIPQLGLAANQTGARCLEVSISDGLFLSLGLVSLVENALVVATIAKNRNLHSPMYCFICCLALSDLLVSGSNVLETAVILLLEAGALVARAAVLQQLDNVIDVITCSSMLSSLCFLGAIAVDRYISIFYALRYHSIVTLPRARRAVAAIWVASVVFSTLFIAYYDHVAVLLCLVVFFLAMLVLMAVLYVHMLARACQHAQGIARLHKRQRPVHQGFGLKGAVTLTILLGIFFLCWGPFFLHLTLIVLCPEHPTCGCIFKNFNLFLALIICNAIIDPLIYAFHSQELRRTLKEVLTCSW

Sequence of Melanocortin receptor 5 (P33032 whole entry): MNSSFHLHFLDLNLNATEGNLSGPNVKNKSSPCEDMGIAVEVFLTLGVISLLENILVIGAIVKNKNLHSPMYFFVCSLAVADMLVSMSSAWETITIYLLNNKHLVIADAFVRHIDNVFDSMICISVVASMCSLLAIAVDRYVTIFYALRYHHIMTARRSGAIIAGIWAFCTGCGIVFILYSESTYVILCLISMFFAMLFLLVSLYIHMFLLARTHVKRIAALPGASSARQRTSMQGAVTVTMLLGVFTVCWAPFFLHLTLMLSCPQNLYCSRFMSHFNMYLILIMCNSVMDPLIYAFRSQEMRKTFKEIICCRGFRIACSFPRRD

| SMILES | Ki (Melanocortin receptor 5) | Ki (Melanocortin receptor 3) | Ki (Melanocortin receptor 4) | Ki [1] |
| --- | --- | --- | --- | --- |
| O=C(N[C@H](Cc1ccc(Cl)cc1)C(=O)N1CCN(C2(Cn3cncn3)CCCC2)CC1)C1Cc2ccccc2CN1 (stereo partly specified) | 18 µM | 8.8 µM | 1.5 µM | 0.53 µM |
| O=C(N[C@H](Cc1ccc(Cl)cc1)C(=O)N1CCN(c2ccccc2)CC1)C1Cc2ccccc2CN1 (stereo partly specified) | 17 µM | 15 µM | 30 µM | 13 µM |
| O=C(N[C@H](Cc1ccc(Cl)cc1)C(=O)N1CCN(C2CCCCC2Cn2cncn2)CC1)C1Cc2ccccc2CN1 (stereo partly specified) | 16 µM | 5.2 µM | 0.39 µM | 2 µM |
| O=C(N[C@H](Cc1ccc(Cl)cc1)C(=O)N1CCC(Cn2cncn2)(C2CCCCC2)CC1)[C@H]1Cc2ccccc2CN1 | 5 µM |  |  |  |
| O=C(N[C@H](Cc1ccc(Cl)cc1)C(=O)N1CCN(C2CCCCC2)CC1)C1Cc2ccccc2CN1 (stereo partly specified) | 8.2 µM | 6.8 µM | 1.4 µM | 11 µM |
| O=C(N[C@H](Cc1ccc(Cl)cc1)C(=O)N1CC[N+]([O-])(c2ccccc2)CC1)C1Cc2ccccc2CN1 (stereo partly specified) | 94 µM | 35 µM | 169 µM | 36 µM |
| O=C(N[C@H](Cc1ccc(Cl)cc1)C(=O)N1CCN([C@H]2CCCC[C@@H]2n2cncn2)CC1)C1Cc2ccccc2CN1 (stereo partly specified) | 17 µM | 6.5 µM | 0.86 µM | 2.2 µM |
| O=C(N[C@H](Cc1ccc(Cl)cc1)C(=O)N1CC[N+]([O-])(C2CCCCC2)CC1)C1Cc2ccccc2CN1 (stereo partly specified) | 102 µM | 114 µM | 57 µM | 152 µM |
| O=C(N[C@H](Cc1ccc(Cl)cc1)C(=O)N1CCN([C@@H]2CCCC[C@H]2n2cncn2)CC1)C1Cc2ccccc2CN1 (stereo partly specified) | 9.8 µM | 4.4 µM |  | 2 µM |
| O=C(N[C@H](Cc1ccc(Cl)cc1)C(=O)N1CCN(C2(Cn3cncn3)CCCCC2)CC1)C1Cc2ccccc2CN1 (stereo partly specified) | 14 µM | 5.6 µM | 1 µM | 3.2 µM |
